These results are taken from ChEMBL document CHEMBL3286113, “New potent antibacterial oxazolidinone (MRX-I) with an improved class safety profile” (J Med Chem, 2014).

Assay [1] has as its system Staphylococcus aureus. Put plainly: Antibacterial activity against Staphylococcus aureus in po dosed mouse septicemia model. Type of assay: functional.
Assay [2] deals with T1, Amine oxidase [flavin-containing] A (Homo sapiens, UniProt P21397).
T1 sequence (P21397 whole entry): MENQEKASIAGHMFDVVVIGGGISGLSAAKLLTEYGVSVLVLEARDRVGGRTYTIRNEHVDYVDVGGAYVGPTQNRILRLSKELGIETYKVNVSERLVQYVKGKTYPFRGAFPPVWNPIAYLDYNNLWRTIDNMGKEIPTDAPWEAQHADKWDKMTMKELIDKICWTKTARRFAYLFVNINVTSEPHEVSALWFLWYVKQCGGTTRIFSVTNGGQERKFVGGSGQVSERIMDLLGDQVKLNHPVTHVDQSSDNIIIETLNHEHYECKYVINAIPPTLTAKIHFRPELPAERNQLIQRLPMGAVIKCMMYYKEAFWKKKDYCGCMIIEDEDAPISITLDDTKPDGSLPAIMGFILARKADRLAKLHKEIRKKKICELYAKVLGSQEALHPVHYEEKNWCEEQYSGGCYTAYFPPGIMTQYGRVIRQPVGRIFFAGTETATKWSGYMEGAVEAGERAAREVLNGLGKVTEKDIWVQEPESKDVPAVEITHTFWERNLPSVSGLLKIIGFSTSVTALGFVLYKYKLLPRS
Description: Inhibition of human recombinant MAO-A expressed in yeast after 1 hr by luciferin-based luminescence assay.

Assay [3] relates to Staphylococcus aureus. Description: Antibacterial activity against methicillin-resistant Staphylococcus aureus SAU1009. Type of assay: functional. The procedure, abridged:
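MIC against MRSA strain SAU1009.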

In assay [4] the test system is Staphylococcus aureus. Description: Antibacterial activity against methicillin-resistant Staphylococcus aureus. Type of assay: functional.
Assay [5] in a line: Myelosuppression activity against human CD34-positive blood stem/progenitor cells assessed as growth inhibition after 9 to 10 days by CellTiter-Glo luminescent assay.
Assay [6] has as its system Staphylococcus aureus. Description: Antibacterial activity against Staphylococcus aureus. The format is functional.
Assay [7] concerns Enterococcus faecium. Description: Bacteriostatic activity against vancomycin-resistant Enterococcus faecium. The format is functional.
In a further assay the test system is Enterococcus faecalis. Description: Bacteriostatic activity against vancomycin-sensitive Enterococcus faecalis. Type of assay: functional.
Assay [8] concerns Enterococcus faecium. Put plainly: Bacteriostatic activity against vancomycin-sensitive Enterococcus faecium. Type of assay: functional.
Another assay deals with Enterococcus. Put plainly: Bacteriostatic activity against vancomycin-sensitive Enterococcus. Type of assay: functional.
For assay [9], the system named is Staphylococcus aureus. Put plainly: Antibacterial activity against Staphylococcus aureus UC9213. The format is functional.
The test system of assay [10] is Staphylococcus aureus. Description: Antibacterial activity against Staphylococcus aureus by agar dilution method. The format is functional. The procedure, abridged: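 MIC determined by agar dilution across S. aureus/MRSA isolates; MIC90 is the concentration inhibiting 90% of strains tested.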
In general terms: Agar dilution tests growth on a series of plates holding different concentrations.

Values after ≈ are worked out from the molar mass of the structure shown.

In the assay with Staphylococcus aureus [1], `CC(=O)NC[C@H]1CN(c2ccc(N3C=CC(=O)CC3)c(F)c2F)C(=O)O1` returned an ED50 of 15.9 mg/kg. For the same compound, in assay [2], the IC50 was greater than 274 µM. The MIC with Staphylococcus aureus [3] was 1 µg/mL (≈ 2.74 µM).

Take `Cn1nnc(-c2ccc(-c3ccc(N4C[C@H](COP(=O)(O)O)OC4=O)cc3F)cn2)n1` [TEDIZOLID PHOSPHATE]: the MIC90 in the assay on Staphylococcus aureus [4] was 0.5 µg/mL. The IC50 in assay [2] was 4 µM; in [5], 0.2 µg/mL.

Compound `Cn1nnc(-c2ccc(-c3ccc(N4C[C@H](CO)OC4=O)cc3F)cn2)n1` [TEDIZOLID] returned an MIC against Staphylococcus aureus [3] of 0.25 µg/mL (≈ 0.675 µM).

As to `O=C1C=CN(c2c(F)cc(N3C[C@H](Cn4ccnn4)OC3=O)c(F)c2F)CC1`, in the assay on Staphylococcus aureus [1], the ED50 was 10 mg/kg. In addition, the half-inhibitory concentration (IC50) in [2] is greater than 254 µM. This compound had an MIC against Staphylococcus aureus [3] of 1 µg/mL (≈ 2.54 µM).

`N#Cc1ccc(-c2ccc(N3C[C@H](CO)OC3=O)c(F)c2F)cn1` registered an MIC in the assay with Staphylococcus aureus [3] of 1 µg/mL (≈ 3.02 µM).

`CC(=O)NC[C@H]1CN(c2ccc(C(C)=O)cc2F)C(=O)O1` gave an MIC in the assay with Staphylococcus aureus [6] of 32 µg/mL (≈ 109 µM).

Turning to `CC(=O)NC[C@H]1CN(c2cc(F)c(N3C=CC(=O)CC3)c(F)c2F)C(=O)O1`, the ED50 with Staphylococcus aureus [1] is greater than 20 mg/kg. The compound also came in with an MIC against Staphylococcus aureus [3] of 2 µg/mL (≈ 5.22 µM).

Take `COC(=O)NC[C@H]1CN(c2cc(F)c(N3C=CC(=O)CC3)c(F)c2F)C(=O)O1`: the ED50 in the assay on Staphylococcus aureus [1] came out at 6.3 mg/kg. Also, the IC50 in [2] was 61.1 µM. This compound also had an MIC against Staphylococcus aureus [3] of 2 µg/mL (≈ 5.01 µM).

As to `O=C1O[C@@H](CO)CN1c1ccc(-c2ccc(N3CCOC3=O)nc2)c(F)c1`, the MIC against Staphylococcus aureus [3] stood at 0.125 µg/mL (≈ 0.335 µM).

Consider `N#Cc1ccc(-c2ccc(N3C[C@H](CO)OC3=O)cc2F)cn1`, for which the MIC in the assay on Staphylococcus aureus [3] worked out at 0.25 µg/mL (≈ 0.798 µM).

As for `O=C1OCCN1c1ccc(-c2ccc(N3C[C@H](CO)OC3=O)c(F)c2F)cn1`, the MIC with Staphylococcus aureus [3] came to 0.5 µg/mL (≈ 1.28 µM).

Take `CN[C@H](CC(C)C)C(=O)N[C@H]1C(=O)N[C@@H](CC(N)=O)C(=O)N[C@H]2C(=O)N[C@H]3C(=O)N[C@H](C(=O)N[C@H](C(=O)O)c4cc(O)cc(O)c4-c4cc3ccc4O)[C@H](O)c3ccc(c(Cl)c3)Oc3cc2cc(c3O[C@@H]2O[C@H](CO)[C@@H](O)[C@H](O)[C@H]2O[C@H]2C[C@](C)(N)[C@H](O)[C@H](C)O2)Oc2ccc(cc2Cl)[C@H]1O` [VANCOMYCIN]: the MIC50 in the assay on Enterococcus faecium [7] was greater than 128 µg/mL; against Enterococcus faecalis, 0.5 µg/mL (≈ 0.345 µM); against Enterococcus faecium [8] it was 0.5 µg/mL (≈ 0.345 µM); against Enterococcus, 0.5 µg/mL (≈ 0.345 µM). In addition, the MIC90 is greater than 128 µg/mL against Enterococcus faecium [7], 1 µg/mL (≈ 0.69 µM) with Enterococcus faecalis, 0.5 µg/mL (≈ 0.345 µM) in the assay on Enterococcus faecium [8] and 2 µg/mL (≈ 1.38 µM) in the assay on Enterococcus.

In the case of `CC(=O)NC[C@H]1CN(c2ccc(C(C)=O)cc2)C(=O)O1` [DUP-721], 0.5 µg/mL (≈ 1.81 µM) was the least that counted as inhibitory with Staphylococcus aureus [6] (MIC).

`O=C1C=CN(c2ccc(N3C[C@H](COc4ccon4)OC3=O)c(F)c2F)CC1` showed an ED50 with Staphylococcus aureus [1] greater than 20 mg/kg. Also, in the assay with Staphylococcus aureus [3], the MIC is 4 µg/mL (≈ 10.2 µM).

In turn, `CC(=O)NC[C@H]1CN(c2ccc(N3C=CC(=O)CC3)c(F)c2)C(=O)O1` displayed a median effective dose (ED50) in the assay on Staphylococcus aureus [1] of 10 mg/kg. The IC50 in assay [2] is 10.9 µM. The compound further came in with a minimum inhibitory concentration (MIC) against Staphylococcus aureus [9] of 0.5 µg/mL (≈ 1.44 µM).

Consider `Cn1nnc(-c2ccc(-c3ccc(N4C[C@H](CO)OC4=O)c(F)c3F)cn2)n1`, for which, in the assay with Staphylococcus aureus [3], the MIC was determined as 1 µg/mL (≈ 2.58 µM).

Turning to `CC(=O)NC[C@H]1CN(c2cc(F)c(N3CCOCC3)c(F)c2F)C(=O)O1`, in the assay with Staphylococcus aureus [10], the MIC90 is 4 µg/mL (≈ 10.7 µM).

The ED50 is the midpoint of the dose-response relation. Read a high ED50 as weaker potency. Broadly, the IC50 is the concentration that gives 50% inhibition. What is called MIC is the lowest concentration found to suppress growth. Read a low MIC as inhibition by little substance. One may read the MIC90 as the lowest concentration that inhibits either 90% of growth or 90% of the strains tested, depending on the study. A high value points to weaker potency. The term MIC50 denotes an inhibitory concentration at the 50% level, which refers to growth in some studies and to a panel of isolates in others. Read a high MIC50 as lower susceptibility.
